Blank lines part the entries; values can stand above or below the compound they belong to.
Legend:
[1] = tested on: primary human leukemia cells from 5 individual patients; test: Ex vivo killing of primary human leukemia cells; format: cell-based; details: 18–20 hr; for leukemia cell apoptosis: comparable inhibitor concentrations
Outline: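 BM mononuclear cells from newly diagnosed, untreated AML patients, isolated by Ficoll after BM biopsy. Used fresh or frozen; frozen cells thawed straight into IMDM with 50% FBS plus DNaseI. Viability stained with Annexin V and 7AAD after blocking with 20% human serum.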

[2] = tested on: MV4–11 cells (pSer2/5 CTD, DDR, p53, MDM2, caspase 3); test: Western blot of MV4–11 cells, single and combination treatment; format: cell-based, human; details: for DDR, p53, MDM2 and caspase 3 activation: MV4–11, single agent (BTX161 6 hr, iCDK9 4 hr, THZ1 4 hr)
Outline: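 MV4–11 cells treated at several concentrations, alone or combined: CKIα degrader for 6 hr, CDK9 inhibitor for 4 hr, CDK7 inhibitor for 4 hr. Lysates immunoblotted, with PP2Ac as loading control.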

[3] = tested on: primary leukemic BM cells isolated from MLL-AF9-induced AML mice; test: Ex vivo apoptosis; format: cell-based, mouse; details: 18 hr, Annexin V-positive cells
Outline: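 Leukemic mice (>80% GFP+ in PB); BM flushed from femur and tibia, erythrocytes lysed, cells strained. Cells cultured in StemPro-34 with 10 ng/ml IL3, IL6, TPO and SCF, 1.5*10^5 cells per well. Treated 16–18 hr, 5% CO2, with DMSO stocks diluted 1:1000; DMSO-only control. Stained with Annexin V-PE and 7AAD; flow read-out of GFP and PE. Triplicates, mean ± SD.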

normal C57BL/6 mice = test: 7-day daily treatment for maximal tolerated dose; format: in vivo, mouse; details: 7 days
[4] = tested on: MYC, MDM2, AXIN2, CCND1 mRNA in MV4–11 cells; test: qPCR mRNA analysis of MV4–11 cells; format: cell-based, human; details: 4 hr; A51 2μM, A86 2μM, BTX161 25μM
Outline: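 MV4–11 cells were treated for 4 hr with test compounds or DMSO, and transcripts were measured by qPCR. Three replicates (N = 3) were run, given as mean ± SD and compared by Student's t test.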

[5] = tested on: MV4–11 cells (DDR, p53, MDM2, MYC, MCL1); test: Western blot of MV4–11 cells; format: cell-based, human; details: 6.5 hr
Outline: (§1)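 MV4–11 cells were exposed to test compounds at set concentrations or DMSO for 6.5 hr and analysed by western blot, with PP2Ac as loading control.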

CKIα [6] = test: Western blot of CKIα degradation in human AML cells; format: cell-based; details: MV4–11 cells, 6.5 hr
Outline: as §1

CKIα [7] = biological target: CKIα (Homo sapiens, UniProt P48729); test: KINOMEscan binding assay; details: Figure 1C
CKIε = CKIε (Homo sapiens, UniProt P49674); test: KINOMEscan binding assay; details: Figure 1C
CKIδ = CKIδ (Homo sapiens, UniProt P48730); test: KINOMEscan binding assay; details: Figure 1C
p53 in RKO cells = test: Western blot of RKO cells treated with A-series inhibitors; format: cell-based, human; details: 18 hr
Outline: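 RKO cells grown in DMEM with 10% serum. Treated 18 hr with test compounds at several concentrations or DMSO. Lysates immunoblotted.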

GSK3α/β = test: KINOMEscan binding assay; details: Figure 1C
CDK9 = CDK9 (Homo sapiens, UniProt P50750); test: KINOMEscan binding to transcriptional kinases; details: for CDK9 Kd (direct binding affinity): Figure 4D
CDK7 = CDK7 (Homo sapiens, UniProt P50613); test: KINOMEscan binding to transcriptional kinases; details: for CDK7 Kd (direct binding affinity): Figure 4D
CDK8 = CDK8 (Homo sapiens, UniProt P49336); test: KINOMEscan binding to transcriptional kinases; details: Figure S4B
[8] = tested on: Pol II CTD phosphorylation at Ser2 and Ser5; test: Western blot of Pol II CTD phosphorylation, primary mouse AML cells; format: cell-based; details: ex vivo 6 hr
Outline: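 Primary spleen cells from MLL-AF9 AML mice treated ex vivo for 6 hr with test compounds at several concentrations or DMSO. DMSO stocks diluted 1:1000 into medium. Immunoblot with PP2Ac as loading control.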

[9] = tested on: mouse splenic AML cells (MLL-AF9); test: Rapid-hit ex vivo AML killing assay; format: cell-based; details: 5 mins exposure, washout, further incubation
Outline: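 Mouse AML cells were plated at 1.5 × 10^5 per 0.15 mL in StemPro-34 with IL3, IL6, TPO and SCF (10 ng/ml each) at 5% CO2. Test compound was added from DMSO stock diluted 1:1000, with DMSO alone as control. At the set times cells were spun, resuspended in drug-free medium and kept for 18 hr total. Cells were stained with Annexin V-PE/7AAD and read by flow for GFP and PE.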

CDK11a = CDK11a (Homo sapiens, UniProt Q9UQ88); test: KINOMEscan binding to transcriptional kinases; details: Figure S4B
CDK11b = CDK11b (Homo sapiens, UniProt P21127); test: KINOMEscan binding to transcriptional kinases; details: Figure S4B
[10] = tested on: cKit^HiCD11b^Low progenitors from Tet2^−/−;Flt3^ITD mice; test: Ex vivo apoptotic killing of Tet2−/−; format: cell-based, mouse; details: 16 hr after treatment
[11] = tested on: heavy burden MLL-AF9 leukemic mice; test: Acute in vivo anti-leukemic effect, single oral dose; set-up: species or system mouse
Outline: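 MLL-AF9-IRES-GFP retrovirus-transduced BM cells were passaged through sublethally irradiated (500 rad) mice. 50,000 GFP+ BM cells were then injected IV into irradiated (250 rad) C57BL/6 WT mice aged 8–12 weeks. Mice with >80% GFP+ cells in PB got a single oral dose (e.g. 10 or 20 mg/kg) or vehicle and were sacrificed at short time points (5–6 or 16 hr). Read-outs: […], absolute BM GFP+ blast counts, H&E sections and blood smears; mean ± SD, N ≥ 3.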

[12] = tested on: Pol II CTD phosphorylation at Ser2 and Ser5; test: Western blot of Pol II CTD phosphorylation, MV4–11 cells; format: cell-based; details: MV4–11 human AML cells
CDK19 = CDK19 (Homo sapiens, UniProt Q9BWU1); test: KINOMEscan binding to transcriptional kinases; details: Figure S4B
CDK13 = CDK13 (Homo sapiens, UniProt Q14004); test: KINOMEscan binding to transcriptional kinases; details: Figure S4B
Myc, Mdm2, Mcl1 mRNA = test: qPCR analysis of mouse primary AML BM cells; format: cell-based; details: 1 μM, 4 hr ex vivo
Outline: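 Primary BM AML cells from MLL-AF9 mice treated ex vivo for 4 hr with 1 μM test compound or DMSO (stocks diluted 1:1000). Myc, Mdm2, Mcl1 and Axin2 transcripts measured by qPCR. N = 3, mean ± SD, Student's t test.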

Chain of CDK7 (P50613 whole entry): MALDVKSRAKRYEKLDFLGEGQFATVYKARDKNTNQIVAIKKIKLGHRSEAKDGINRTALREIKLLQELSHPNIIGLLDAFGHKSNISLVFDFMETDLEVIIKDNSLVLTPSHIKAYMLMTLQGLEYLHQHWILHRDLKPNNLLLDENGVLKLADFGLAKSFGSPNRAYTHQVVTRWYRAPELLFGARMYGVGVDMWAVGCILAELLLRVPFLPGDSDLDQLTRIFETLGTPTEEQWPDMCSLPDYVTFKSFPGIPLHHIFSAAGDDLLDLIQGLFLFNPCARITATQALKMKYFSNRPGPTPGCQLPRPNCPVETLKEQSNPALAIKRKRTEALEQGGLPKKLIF
Chain of CDK9 (P50750 whole entry): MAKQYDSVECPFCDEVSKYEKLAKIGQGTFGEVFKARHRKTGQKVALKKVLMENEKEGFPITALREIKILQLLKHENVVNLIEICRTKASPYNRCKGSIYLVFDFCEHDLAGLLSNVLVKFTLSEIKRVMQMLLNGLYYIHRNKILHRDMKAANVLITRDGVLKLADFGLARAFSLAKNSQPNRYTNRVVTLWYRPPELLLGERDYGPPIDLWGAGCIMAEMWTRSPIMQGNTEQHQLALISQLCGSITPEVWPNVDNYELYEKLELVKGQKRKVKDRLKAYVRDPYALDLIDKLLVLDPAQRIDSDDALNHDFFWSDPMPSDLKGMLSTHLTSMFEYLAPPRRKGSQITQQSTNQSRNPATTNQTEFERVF
Chain of CDK11a (Q9UQ88 whole entry): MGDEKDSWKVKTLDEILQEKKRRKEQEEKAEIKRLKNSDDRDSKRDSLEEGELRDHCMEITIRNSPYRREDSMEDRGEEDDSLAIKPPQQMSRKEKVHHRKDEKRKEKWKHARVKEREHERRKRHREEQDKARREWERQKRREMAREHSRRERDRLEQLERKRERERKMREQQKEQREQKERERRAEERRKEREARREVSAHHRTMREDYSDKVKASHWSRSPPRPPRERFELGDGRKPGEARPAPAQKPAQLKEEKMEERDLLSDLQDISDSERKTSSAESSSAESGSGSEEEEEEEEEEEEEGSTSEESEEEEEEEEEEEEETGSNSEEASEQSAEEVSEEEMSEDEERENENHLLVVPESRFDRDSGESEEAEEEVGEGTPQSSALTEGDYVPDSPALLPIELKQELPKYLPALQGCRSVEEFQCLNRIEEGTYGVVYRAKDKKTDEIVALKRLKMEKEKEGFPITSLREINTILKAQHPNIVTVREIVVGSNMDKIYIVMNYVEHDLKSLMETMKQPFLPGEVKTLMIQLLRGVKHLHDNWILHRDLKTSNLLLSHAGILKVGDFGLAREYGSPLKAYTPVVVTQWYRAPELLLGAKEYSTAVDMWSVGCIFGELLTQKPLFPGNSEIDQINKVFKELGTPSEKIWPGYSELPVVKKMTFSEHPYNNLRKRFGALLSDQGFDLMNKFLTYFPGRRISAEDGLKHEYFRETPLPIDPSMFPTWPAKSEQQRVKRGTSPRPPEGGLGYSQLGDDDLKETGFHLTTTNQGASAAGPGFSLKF
Chain of CDK13 (Q14004 whole entry): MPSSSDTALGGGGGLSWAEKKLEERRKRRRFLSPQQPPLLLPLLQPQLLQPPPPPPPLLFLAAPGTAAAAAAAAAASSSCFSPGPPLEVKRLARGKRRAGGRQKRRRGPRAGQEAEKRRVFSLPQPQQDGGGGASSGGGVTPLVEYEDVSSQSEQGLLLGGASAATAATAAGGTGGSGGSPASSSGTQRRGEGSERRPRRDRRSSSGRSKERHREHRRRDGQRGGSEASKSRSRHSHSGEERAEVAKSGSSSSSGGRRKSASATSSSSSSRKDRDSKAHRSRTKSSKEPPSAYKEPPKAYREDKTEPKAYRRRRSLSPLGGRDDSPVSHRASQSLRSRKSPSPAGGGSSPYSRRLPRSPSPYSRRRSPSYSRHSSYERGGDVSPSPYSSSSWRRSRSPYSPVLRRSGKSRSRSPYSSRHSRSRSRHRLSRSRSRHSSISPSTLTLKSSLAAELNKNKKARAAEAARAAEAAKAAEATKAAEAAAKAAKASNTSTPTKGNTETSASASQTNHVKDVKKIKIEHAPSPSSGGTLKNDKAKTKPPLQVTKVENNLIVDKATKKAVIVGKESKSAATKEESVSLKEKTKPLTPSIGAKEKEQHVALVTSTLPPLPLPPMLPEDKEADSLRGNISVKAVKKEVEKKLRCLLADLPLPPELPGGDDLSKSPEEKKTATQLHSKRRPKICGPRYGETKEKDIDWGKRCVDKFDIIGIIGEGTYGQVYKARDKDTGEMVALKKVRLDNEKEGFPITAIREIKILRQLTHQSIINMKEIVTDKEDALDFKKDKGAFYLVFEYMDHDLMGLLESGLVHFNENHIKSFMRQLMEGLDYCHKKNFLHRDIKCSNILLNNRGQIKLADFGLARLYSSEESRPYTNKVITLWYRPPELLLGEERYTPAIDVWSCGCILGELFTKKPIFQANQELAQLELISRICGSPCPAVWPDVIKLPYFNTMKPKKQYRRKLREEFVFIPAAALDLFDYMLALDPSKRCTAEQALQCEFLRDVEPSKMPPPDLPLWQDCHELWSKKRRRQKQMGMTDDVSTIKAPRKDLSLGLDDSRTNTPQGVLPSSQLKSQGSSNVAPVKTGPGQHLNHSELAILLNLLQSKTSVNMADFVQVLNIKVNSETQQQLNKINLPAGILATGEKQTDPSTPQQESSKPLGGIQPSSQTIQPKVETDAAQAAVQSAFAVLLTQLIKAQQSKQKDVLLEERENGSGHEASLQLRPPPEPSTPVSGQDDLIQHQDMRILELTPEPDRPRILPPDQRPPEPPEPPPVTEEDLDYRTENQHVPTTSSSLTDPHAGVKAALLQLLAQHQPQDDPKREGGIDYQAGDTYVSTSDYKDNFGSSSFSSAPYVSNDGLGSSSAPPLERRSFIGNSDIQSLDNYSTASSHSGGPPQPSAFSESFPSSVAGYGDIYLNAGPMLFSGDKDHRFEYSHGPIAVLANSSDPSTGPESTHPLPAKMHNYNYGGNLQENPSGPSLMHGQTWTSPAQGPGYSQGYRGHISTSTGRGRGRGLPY
Chain of CKIα (Homo sapiens, UniProt P48729) (P48729 whole entry): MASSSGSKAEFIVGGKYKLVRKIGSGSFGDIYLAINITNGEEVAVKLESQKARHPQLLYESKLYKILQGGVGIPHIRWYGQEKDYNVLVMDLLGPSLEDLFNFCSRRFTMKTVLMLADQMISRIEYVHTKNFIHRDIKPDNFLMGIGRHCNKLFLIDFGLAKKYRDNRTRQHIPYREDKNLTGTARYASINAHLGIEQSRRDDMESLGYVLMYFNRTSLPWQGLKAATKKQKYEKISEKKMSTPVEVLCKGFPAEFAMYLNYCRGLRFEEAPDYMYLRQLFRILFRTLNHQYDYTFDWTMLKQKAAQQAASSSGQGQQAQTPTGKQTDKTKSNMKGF
Chain of CKIε (P49674 whole entry): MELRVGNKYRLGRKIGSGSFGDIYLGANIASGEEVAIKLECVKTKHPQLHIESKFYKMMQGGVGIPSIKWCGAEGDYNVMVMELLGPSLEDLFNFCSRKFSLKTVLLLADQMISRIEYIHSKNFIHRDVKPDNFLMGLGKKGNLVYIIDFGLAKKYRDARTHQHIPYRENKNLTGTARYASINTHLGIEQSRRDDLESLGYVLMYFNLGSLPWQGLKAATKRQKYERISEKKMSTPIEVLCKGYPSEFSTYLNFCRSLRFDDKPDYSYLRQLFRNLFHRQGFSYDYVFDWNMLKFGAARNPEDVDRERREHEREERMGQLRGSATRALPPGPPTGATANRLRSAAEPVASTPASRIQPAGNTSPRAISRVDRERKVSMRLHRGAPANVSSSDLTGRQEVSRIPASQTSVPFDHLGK
Chain of CKIδ (P48730 whole entry): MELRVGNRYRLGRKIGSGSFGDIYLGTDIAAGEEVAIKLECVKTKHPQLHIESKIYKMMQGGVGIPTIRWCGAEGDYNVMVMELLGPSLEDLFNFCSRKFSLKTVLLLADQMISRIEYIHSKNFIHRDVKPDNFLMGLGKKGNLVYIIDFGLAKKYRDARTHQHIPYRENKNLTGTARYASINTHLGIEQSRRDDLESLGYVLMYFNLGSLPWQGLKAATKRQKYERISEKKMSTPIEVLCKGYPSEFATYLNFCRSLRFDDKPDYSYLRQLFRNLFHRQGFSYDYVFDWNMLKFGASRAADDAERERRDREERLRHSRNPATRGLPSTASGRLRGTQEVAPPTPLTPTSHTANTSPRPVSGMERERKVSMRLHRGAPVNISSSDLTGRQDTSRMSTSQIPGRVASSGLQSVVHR
Chain of CDK19 (Q9BWU1 whole entry): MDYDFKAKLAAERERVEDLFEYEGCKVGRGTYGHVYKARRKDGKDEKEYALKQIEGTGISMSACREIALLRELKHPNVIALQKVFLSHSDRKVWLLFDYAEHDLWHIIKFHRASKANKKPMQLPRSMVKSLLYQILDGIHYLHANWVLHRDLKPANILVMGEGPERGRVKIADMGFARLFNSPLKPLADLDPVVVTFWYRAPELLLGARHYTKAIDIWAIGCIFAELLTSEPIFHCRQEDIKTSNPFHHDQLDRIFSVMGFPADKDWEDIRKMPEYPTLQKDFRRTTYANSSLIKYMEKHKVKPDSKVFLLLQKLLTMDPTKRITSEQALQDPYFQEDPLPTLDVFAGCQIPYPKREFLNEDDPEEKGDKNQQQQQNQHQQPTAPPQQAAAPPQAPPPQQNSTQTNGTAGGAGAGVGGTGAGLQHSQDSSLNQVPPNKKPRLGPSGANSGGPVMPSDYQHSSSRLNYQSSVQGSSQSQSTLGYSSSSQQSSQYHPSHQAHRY

Structure (SMILES): CO[C@@H]1[C@H](N(C)C(=O)c2ccccc2)C[C@H]2O[C@]1(C)n1c3ccccc3c3c4c(c5c6ccccc6n2c5c31)C(=O)NC4 [midostaurin, reference compound]
leukemia cell apoptosis [1]: but not by A64 or midostaurin

Structure (SMILES): CN(C)C/C=C/C(=O)Nc1ccc(C(=O)Nc2cccc(Nc3ncc(Cl)c(-c4c[nH]c5ccccc45)n3)c2)cc1 [THZ1]
pSer2/5 CTD ([2]; MV4–11, 4 hr, single agent): reduced the pSer2/5 CTD
DDR, p53, MDM2 and caspase 3 activation [2]: little effect on DDR, p53, and caspase 3 activation

Structure (SMILES): Cn1ncc(-c2ccnc(N[C@H]3CC[C@H](N)CC3)n2)c1CC1CC1 [A14, (1R, 4R)-N^1-(4-(5-(cyclopropylmethyl)-1-methyl-1H-pyrazol-4-yl)pyrimidin-2-yl)cyclohexane-1,4-diamine]
concentration highly effective in inducing leukemia cell apoptosis [3]: ≤ 160 nM
effect on hematopoiesis at 5–10 mg/kg (normal C57BL/6 mice; 5–10 mg/kg): no adverse effect on hematopoiesis
effect on blood counts at doses above 10 mg/kg (normal C57BL/6 mice; doses above 10 mg/kg): transiently reduced the white blood cells (WBC) and platelet counts

Structure (SMILES): Cc1cccc2c1CN([C@H]1CCCC(=O)NC1=O)C2=O [BTX161, (S)-3-(4-methyl-1-oxoisoindolin-2-yl)azepane-2,7-dione]
DDR, p53, MDM2 and caspase 3 activation [2]: augmented p53 and MDM2 protein expression
effect on mRNA expression (MYC, MDM2, Wnt targets) [4]: upregulated all the Wnt targets including MYC and did not affect MDM2 mRNA expression
effect on DDR, p53, MDM2, MYC, MCL1 protein levels (WB) [5]: activates DDR and p53, while stabilizing the p53 antagonist MDM2
CKIα degradation (CKIα [6]): mediates degradation of CKIα better than lenalidomide

Structure (SMILES): Cn1ncc(-c2nc(NC3CCC(NCc4cn[nH]c4)CC3)ncc2Cl)c1CC1CC1 [A75, (1R,4R)-N^1-((1H-pyrazol-4-yl)methyl)-N^4-(5-chloro-4-(5-(cyclopropylmethyl)-1-methyl-1H-pyrazol-4-yl)pyrimidin-2-yl)cyclohexane-1,4-diamine]
concentration highly effective in inducing leukemia cell apoptosis [3]: ≤ 160 nM

CKIα affinity (CKIα [7]): low CKIα affinity
affinity to CKIε (CKIε): high affinity
affinity to CKIδ (CKIδ): high affinity
GSK3α/β affinity (GSK3α/β): high GSK3α/β affinity
CDK9 Kd (direct binding affinity) (CDK9): poorly
CDK7 Kd (direct binding affinity) (CDK7): moderately
Structure (SMILES): Cn1ncc(-c2nc(N[C@H]3CC[C@H](n4cccn4)CC3)ncc2Cl)c1CC1CC1 [A64, N-((1R,4R)-4-(1H-pyrazol-1-yl)cyclohexyl)-5-chloro-4-(5-(cyclopropylmethyl)-1-methyl-1H-pyrazol-4-yl)pyrimidin-2-amine]
leukemia cell apoptosis [1]: but not by A64 or midostaurin
p53 induction (p53 in RKO cells): only induces p53 at a high concentration

inhibition of CDK8 in binding screen (CDK8): hardly any inhibition
inhibition of CDK11a in binding screen (CDK11a): hardly any inhibition
inhibition of CDK11b in binding screen (CDK11b): hardly any inhibition
CDK9 Kd (direct binding affinity) (CDK9): low nM Kd values
inhibition of CDK9 (P-TEFb) in binding screen (CDK9; Figure S4B): high inhibition
inhibition of CDK19 in binding screen (CDK19): hardly any inhibition
inhibition of CDK13 in binding screen (CDK13): hardly any inhibition
CDK7 Kd (direct binding affinity) (CDK7): low nM Kd values
inhibition of CDK7 (TFIIH) in binding screen (CDK7; Figure S4B): high inhibition
Structure (SMILES): Cn1ncc(-c2nc(NC3CCC(N)CC3)ncc2F)c1CC1CC1 [A86, (1R,4R)-N^1-(4-(5-(cyclopropylmethyl)-1-methyl-1H-pyrazol-4-yl)-5-fluoropyrimidin-2-yl)cyclohexane-1,4-diamine]
effect on mRNA expression (MYC, MDM2, Wnt targets) [4]: marked reduction in mRNA expression of MYC and MDM2
Pol II CTD phosphorylation at Ser2 and Ser5 [8]: marked reduction
AML cell killing after short exposure [9]: sufficient to induce significant AML cell killing
leukemia cell apoptosis [1]: leukemia cell apoptosis
IC50 ([1]; read-out: IC50 of killing effect, all 5 patient samples): 20 to 50 nM
ex vivo apoptotic killing of cKit^HiCD11b^Low progenitors [10]: superior to midostaurin
leukemic cell counts (GFP+) in BM and peripheral blood ([11]; 16 hr post single oral dose): 5%–10%
in vivo signaling in leukemic cells after single oral treatment ([11]; A51 20 mg/kg 3 and 6 hr, A86 10 mg/kg 5 hr, spleen AML cells WB): phospho-CTD inhibition with downregulation of MCL1 and activation of p53, DDR, and caspase 3
Pol II CTD phosphorylation at Ser2 and Ser5 [12]: marked reduction
concentration highly effective in inducing leukemia cell apoptosis [3]: ≤ 160 nM
effect on DDR, p53, MDM2, MYC, MCL1 protein levels (WB) [5]: abolished the expression of MYC, MDM2, and the anti-apoptotic oncogene MCL1
Myc, Mdm2, and Mcl1 mRNA expression (Myc, Mdm2, Mcl1 mRNA): significant reduction of Myc, Mdm2, and Mcl1 mRNA expression
